ChEMBL document CHEMBL5352504, “PINK1-Dependent Mitophagy Inhibits Elevated Ubiquitin Phosphorylation Caused by Mitochondrial Damage” (J Med Chem, 2023)
Active and inactive are the calls of the source. The rule behind the calls is not given here.

What was measured:
[1] = molecular target: Serine/threonine-protein kinase PINK1, mitochondrial (Homo sapiens) (UniProt Q9BXM7); assay: Activation of human PINK1 in human HeLa cells overexpressing Parkin assessed as phosphorylation of ubiquitin at serine 65 at 10 uM and measured after 3 hr by Western blot analysis; assay type: cell-based; conditions: filed as activator
Method in brief: (§1)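 Parkin-transfected HeLa (DMEM, 10% FBS, 37 °C, 5% CO2) treated 3 h with 10 μM agent (CCCP control arm), with or without 24 h pre-treatment at 50 μM. Lysed in Tris pH 7.5 buffer with phosphatase/protease inhibitors, protein by Bradford, boiled in SDS buffer, immunoblotted for pUb Ser65, OPA1 (cleavage as depolarization read-out) and GAPDH loading control.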

HeLa [2] = assay: Induction of mitochondrial membrane depolarization in human HeLa cells overexpressing Parkin assessed as OPA1 cleavage at 10 uM and measured after 3 hrs by Western blot analysis; assay type: functional, cell-based; method in brief: as §1
[3] = molecular target: Serine/threonine-protein kinase PINK1, mitochondrial (Homo sapiens) (UniProt Q9BXM7); assay: Activation of PINK1 in human HeLa cells transfected with Parkin assessed as increase in Parkin phosphorylation at serine 65 at 50 uM incubated for 1 hr by Western blot analysis; assay type: cell-based
Method in brief: (§2)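 HeLa cells transfected with Parkin were exposed to 50 μM compound for 1 h, with 10 μM CCCP for 3 h as a control. Cells were then lysed and immunoblotted for pSer65 Parkin, total Parkin, OPA1 and GAPDH (loading control). Untreated transfected and untransfected cells were included. Blots are representative of three repeat experiments.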

MEF [4] = assay: Induction of mitophagy in wild-type PINK1 harboring mouse immortalized MEF cells overexpressing HA-tagged Parkin assessed as increase in mitophagy at 20 uM incubated for 16 hrs by flow cytometry analysis; assay type: functional, cell-based
Method in brief: (§3)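 Immortalized MEFs from littermate PINK1 WT or KO mito-QC embryos (mCherry-GFP-FIS1 reporter), overexpressing HA-Parkin; 2.5 × 10^5 cells seeded day before, treated 16 h. Trypsinized, fixed in 3.7% formaldehyde/200 mM HEPES pH 7.0, ≥2 × 10^4 cells acquired by flow cytometry; live cells gated, percent mitophagy from GFP/mCherry ratio using untreated-cell gate; n = 3; two-way ANOVA with Sidak test.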

MEF [5] = assay: Induction of mitophagy in PINK1 knockout mouse immortalized MEF cells overexpressing HA-tagged Parkin assessed as increase in mitophagy at 20 uM incubated for 16 hrs by flow cytometry analysis; assay type: functional, cell-based; method in brief: as §3
[6] = molecular target: Serine/threonine-protein kinase PINK1, mitochondrial (Homo sapiens) (UniProt Q9BXM7); assay: Activation of PINK1 in human HeLa cells transfected with Parkin assessed as prevention of OPA1 cleavage at 50 uM incubated for 1 hr by Western blot analysis; assay type: cell-based; method in brief: as §2
HeLa [7] = assay: Induction of mitophagy in human HeLa cells transfected with YFP-Parkin assessed as effect on mitochondrial fragmentation at 50 uM incubated for 24 hrs by Hoechst 33258 staining based immunofluorescence analysis; assay type: functional, cell-based
Method in brief: (§4)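 YFP-Parkin-transfected HeLa cells were left untreated or exposed to 50 μM compound alone for 24 h. Cells were PFA-fixed, Triton-permeabilised and immunostained for pSer65-Ub and TOM20 with Hoechst. Confocal imaging assessed mitochondrial fragmentation, YFP-Parkin localisation and ubiquitin phosphorylation.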

HeLa [8] = assay: Induction of mitophagy in human HeLa cells transfected with YFP-Parkin assessed as effect on Parkin localization at 50 uM incubated for 24 hrs by Hoechst 33258 staining based immunofluorescence analysis; assay type: functional, cell-based; method in brief: as §4
HeLa [9] = assay: Induction of mitophagy in YFP-Parkin-transfected human HeLa cells assessed as effect on ubiquitin phosphorylation at 50 uM incubated for 24 hrs by Hoechst 33258 staining based immunofluorescence analysis; assay type: functional, cell-based; method in brief: as §4
HeLa [10] = assay: Induction of mitophagy in human HeLa cells transfected with YFP-Parkin assessed as parkin localization in mitochondria at 50 uM preincubated for 24 hrs followed by CCCP stimulation and measured after 1 hr hr by Hoechst 33258 staining based immunofluorescence analysis; assay type: functional, cell-based
Method in brief: (§5)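 YFP-Parkin HeLa cells were pretreated with 50 μM compound for 24 h, then given 10 μM CCCP or niclosamide for 1 h. Cells were fixed in chilled 4% PFA, permeabilised with 0.1% Triton, blocked in BSA, then immunostained overnight at 4 °C for pSer65-Ub and TOM20 with Hoechst. YFP-Parkin was imaged by confocal microscopy (40× oil). pUb mitochondrial localisation was quantified from images.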

[11] = molecular target: Serine/threonine-protein kinase PINK1, mitochondrial (Mus musculus) (UniProt Q99MQ3); assay: Activation of mouse PINK1 in mouse astrocytes assessed increase in ubiquitin serine 65 phosphorylation at 50 uM incubated for 24 hrs by ELISA analysis; assay type: cell-based; conditions: Astrocyte, filed as activator
Method in brief: (§6)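 Primary cortical astrocytes came from postnatal day 3 C57BL/6J pups and were used at 70–90% confluence (7–10 days in vitro). Lysates (HEPES/NP-40 lysis, pellet resuspended in RIPA) went to pS65-Ub ELISA. Signal was normalised per μg protein (BCA); mean ± SEM, n = 8.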

[12] = molecular target: Serine/threonine-protein kinase PINK1, mitochondrial (Mus musculus) (UniProt Q99MQ3); assay: Activation of mouse PINK1 in mouse astrocytes assessed ubiquitin serine 65 phosphorylation at 50 uM preincubated for 24 hrs followed by valinomycin treatment for 5 hrs by ELISA; assay type: cell-based; conditions: Astrocyte, time 29.0 hrs; method in brief: as §6
MEF [13] = assay: Induction of mitophagy in wild-type PINK1 harboring mouse immortalized MEF cells overexpressing HA-tagged Parkin assessed as increase in mitophagy at 5 uM incubated for 16 hrs by flow cytometry analysis; assay type: functional, cell-based
Method in brief: (§7)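 Immortalised MEFs from PINK1 WT or KO mito-QC littermate embryos, overexpressing HA-Parkin, were treated for 16 h. Cells were trypsinised, fixed in 3.7% formaldehyde/200 mM HEPES pH 7.0 and analysed by flow cytometry (≥2 × 10^4 cells). Living cells were gated on scatter, and the untreated-condition gate was applied to all conditions. Percent cells undergoing mitophagy was taken from the GFP/mCherry ratio; n = 3, two-way ANOVA with Sidak test.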

MEF [14] = assay: Induction of mitophagy in PINK1 knockout mouse immortalized MEF cells overexpressing HA-tagged Parkin assessed as increase in mitophagy at 5 uM incubated for 16 hrs by flow cytometry analysis; assay type: functional, cell-based; method in brief: as §7
[15] = molecular target: T1, Serine/threonine-protein kinase Pink1, mitochondrial (Tribolium castaneum) (UniProt D6WMX4); assay: Inhibition of recombinant Tribolium castaneum PINK1 using human Parkin as substrate assessed as substrate phosphorylation upto 100 uM
T1 sequence (whole entry): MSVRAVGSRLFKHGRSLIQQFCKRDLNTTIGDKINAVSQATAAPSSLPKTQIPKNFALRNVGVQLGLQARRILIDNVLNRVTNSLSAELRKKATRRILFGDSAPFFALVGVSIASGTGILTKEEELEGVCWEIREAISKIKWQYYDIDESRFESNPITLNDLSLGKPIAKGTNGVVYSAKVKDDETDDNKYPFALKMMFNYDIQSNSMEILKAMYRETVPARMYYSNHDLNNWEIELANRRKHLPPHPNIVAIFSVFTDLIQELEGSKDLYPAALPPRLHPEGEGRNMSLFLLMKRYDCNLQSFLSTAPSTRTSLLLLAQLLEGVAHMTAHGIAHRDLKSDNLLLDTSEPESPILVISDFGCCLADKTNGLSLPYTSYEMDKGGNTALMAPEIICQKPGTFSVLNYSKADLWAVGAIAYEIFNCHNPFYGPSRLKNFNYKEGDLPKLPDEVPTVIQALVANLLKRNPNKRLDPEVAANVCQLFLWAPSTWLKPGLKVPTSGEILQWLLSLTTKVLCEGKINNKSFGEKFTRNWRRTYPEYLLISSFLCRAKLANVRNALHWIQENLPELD

[16] = molecular target: T1, Serine/threonine-protein kinase Pink1, mitochondrial (Tribolium castaneum); assay: Inhibition of recombinant Tribolium castaneum PINK1 using human ubiquitin as substrate assessed as substrate phosphorylation upto 100 uM
HeLa [17] = assay: Inhibition of CCCP-induced ubiquitin phosphorylation at serine 65 residue in human HeLa cells transfected with YFP-Parkin at 50 uM preincubated for 24 hrs followed by CCCP stimulation and measured after 1 hr hr by Hoechst 33258 staining based immunofluorescence analysis; assay type: cell-based; conditions: time 25.0 hrs; method in brief: as §5

Serine/threonine-protein kinase PINK1, mitochondrial (Homo sapiens), sequence (Q9BXM7 whole entry, the tested form may be a part): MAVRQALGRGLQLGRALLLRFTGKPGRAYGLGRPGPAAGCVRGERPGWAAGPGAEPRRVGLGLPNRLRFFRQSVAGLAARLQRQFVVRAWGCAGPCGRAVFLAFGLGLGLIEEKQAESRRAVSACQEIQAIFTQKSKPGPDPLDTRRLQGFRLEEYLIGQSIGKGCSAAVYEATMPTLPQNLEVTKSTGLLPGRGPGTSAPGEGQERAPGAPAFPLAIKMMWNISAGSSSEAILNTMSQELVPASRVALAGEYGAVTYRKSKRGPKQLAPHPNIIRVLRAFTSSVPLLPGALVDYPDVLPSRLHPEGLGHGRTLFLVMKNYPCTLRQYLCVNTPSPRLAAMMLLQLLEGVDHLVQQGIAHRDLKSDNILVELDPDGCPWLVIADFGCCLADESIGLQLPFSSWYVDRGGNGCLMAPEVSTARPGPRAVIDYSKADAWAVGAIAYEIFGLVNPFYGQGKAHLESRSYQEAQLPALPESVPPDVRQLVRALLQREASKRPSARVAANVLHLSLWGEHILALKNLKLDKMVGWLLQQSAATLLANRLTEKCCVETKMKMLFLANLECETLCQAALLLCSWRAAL
Serine/threonine-protein kinase PINK1, mitochondrial (Mus musculus), sequence (Q99MQ3 whole entry): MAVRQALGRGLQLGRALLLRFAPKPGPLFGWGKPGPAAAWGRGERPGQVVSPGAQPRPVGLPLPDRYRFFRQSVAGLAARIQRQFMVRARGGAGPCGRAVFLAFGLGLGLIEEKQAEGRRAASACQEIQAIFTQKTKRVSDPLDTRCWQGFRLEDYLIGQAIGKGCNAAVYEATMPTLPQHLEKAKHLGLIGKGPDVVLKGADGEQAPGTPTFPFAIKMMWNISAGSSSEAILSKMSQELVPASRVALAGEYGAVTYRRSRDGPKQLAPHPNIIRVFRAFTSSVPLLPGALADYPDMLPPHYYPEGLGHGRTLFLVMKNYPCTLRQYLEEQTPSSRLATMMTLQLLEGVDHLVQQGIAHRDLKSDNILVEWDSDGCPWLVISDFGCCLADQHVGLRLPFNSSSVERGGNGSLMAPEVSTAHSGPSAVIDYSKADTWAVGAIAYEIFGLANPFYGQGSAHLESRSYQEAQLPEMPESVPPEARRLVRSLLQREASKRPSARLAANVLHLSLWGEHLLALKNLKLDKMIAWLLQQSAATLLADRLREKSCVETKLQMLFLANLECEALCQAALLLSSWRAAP

With `O=C(Nc1ccc([N+](=O)[O-])cc1Cl)c1cc(Cl)ccc1O` the Activity [1] was “Active” and the Activity (HeLa [2]) was “Active”.
For `CC(C)(C)CNc1ncnc2[nH]cnc12`, the Activity [3] was “inactive”.
For `CC(C)Nc1ncnc2[nH]cnc12`, the Activity [3] was “inactive”.
With `c1ccc(CNc2ncnc3[nH]cnc23)cc1` the Activity [3] was “inactive”.
In the case of `N#CC(C#N)=NNc1cccc(Cl)c1`, the Activity [1] was “Active”, the Activity (MEF [4]) was “Active” and the Activity (MEF [5]) was “inactive”. The Activity (HeLa [2]) was “Active”.
In the case of `c1nc(NC2CCCC2)c2nc[nH]c2n1`, the Activity [3] was “inactive”.
In the case of `OC[C@H]1O[C@@H](n2cnc3c(NCCc4ccc(O)cc4)ncnc32)[C@H](O)[C@@H]1O`, the Activity ([3]; filed as activator) was “Active” and the Activity [6] was “inactive”.
With `OC[C@H]1O[C@@H](n2cnc3c(NC4CCCC4)ncnc32)[C@H](O)[C@@H]1O` the Activity ([3]; filed as activator) was “Active” and the Activity [6] was “inactive”.
`OC[C@H]1O[C@@H](n2cnc3c(NCc4ccccc4)ncnc32)[C@H](O)[C@@H]1O` was tested, and the Activity ([3]; filed as activator) was “Active”, the Activity [6] was “inactive” and the Activity (HeLa [7]) was “inactive”. The Activity (HeLa [8]) was “inactive”, the Activity (HeLa [9]) was “inactive” and the Activity (HeLa [10]) was “Active”. The Activity [11] was “Active”, the Activity [12] was “inactive” and the Activity (MEF [13]) was “Active”. For the same compound, the Activity (MEF [14]) was “inactive”, the inhibition [15] was “inactive” and the inhibition [16] was “inactive”. For the same compound, the inhibition (HeLa [17]) was “Active”.
